According to ChEMBL document CHEMBL3217724, “Synthesis and evaluation of a series of benzothiophene acrylonitrile analogs as anticancer agents” (Medchemcomm, 2013):
Active and inactive are the calls of the source. No cut-off for these calls is given here.

Legend:
[1] = Growth inhibition of pig LLC-PK1 cells by Alamar Blue assay; assay type: cell-based, Sus scrofa
Summary of the method: (§1)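 Cell viability was read with AlamarBlue dye in 96-well format and GI50 values derived, to assess P-gp effects. Cells were P-gp-expressing NCI/ADR-Res ovarian cancer cells and L-MDR1 porcine epithelial cells, each with its non-expressing parent line. P-gp expression was confirmed by Western blot with β-actin as loading control. Resistance is the GI50 in the P-gp line over the GI50 in the parent line.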

[2] = Growth inhibition of human OVCAR8 cells by Alamar Blue assay; assay type: functional; settings: OVCAR-8; summary of the method: as §1
PC-3 [3] = experiment: Induction of beta tubulin de-stabilization in human PC3 cells at 10 nM after 24 hrs by DAPI-staining based immunofluorescence assay; assay type: cell-based
Summary of the method: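 PC3 cells were treated for 24 hours with the test agent at 1, 10 or 100 nM, or with 10 nM docetaxel or vinblastine as stabilizing and destabilizing references. Cells were immunostained for beta-tubulin (green) with DAPI nuclear counterstain (blue) and the microtubule staining pattern imaged.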

OVCAR-8 = experiment: Resistance factor, ratio of GI50 for P-gp expressing NCI-ADR-RES cells to GI50 for human OVCAR8 cells; assay type: functional; summary of the method: as §1
LLC-PK1 [4] = experiment: Growth inhibition of pig LLC-PK1 cells expressing MDR1 by Alamar Blue assay; assay type: functional; settings: Sus scrofa
Summary of the method: (§2)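 Porcine epithelial L-MDR1 (P-gp expressing) cells and their non-expressing parent line were exposed to compound for 72 h. Viability was read with AlamarBlue dye and GI50 derived. P-gp expression was verified by Western blot with β-actin as loading control. The resistance ratio compares GI50 in MDR1 versus parent cells.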

LLC-PK1 [5] = experiment: Resistance factor, ratio of GI50 for pig LLC-PK1 cells expressing MDR1 to GI50 for pig LLC-PK1 cells; design: species or system Sus scrofa; summary of the method: as §2
Tubulin (Homo sapiens) = Tubulin (Homo sapiens) (UniProt P68371+Q9H4B7+P0DPH7+P68366+Q13509+Q71U36+P04350+Q3ZCM7+P07437+P68363+Q9BQE3+Q6PEY2+Q13885+Q9BVA1+Q9BUF5); settings: 5 uM
PC-3 [6] = experiment: Growth inhibition of human PC3 cells after 72 hrs by Alamar Blue assay; assay type: functional; settings: PC-3, 72 h
Summary of the method: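 PC3 prostate cancer cells and docetaxel-resistant PC3-DR cells were exposed to drug for 72 hours in 96-well format. Viability was read with AlamarBlue dye and GI50 derived. Resistance is the GI50 in PC3-DR over the GI50 in parental PC3.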

[7] = Growth inhibition of P-gp expressing human NCI-ADR-RES cells by Alamar Blue assay; assay type: functional
Summary of the method: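 72-h cytotoxicity in 96-well plates with AlamarBlue viability dye, giving GI50. Line 1 uses docetaxel-resistant PC3 prostate cells (PC3-DR), and line 2 uses NCI/ADR-Res ovarian cells. P-gp expression in both was confirmed by Western blot, with β-actin as the loading control.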

- inhibition (Tubulin (Homo sapiens)): Active
- GI50 (PC-3 [6]): 5.2 nM
SMILES: CC[C@]1(O)C[C@@H]2CN(CCc3c([nH]c4ccccc34)[C@@](C(=O)OC)(c3cc4c(cc3OC)N(C)[C@H]3[C@@](O)(C(=O)OC)[C@H](OC(C)=O)[C@]5(CC)C=CCN6CC[C@]43[C@@H]65)C2)C1 [VINBLASTINE]
- GI50 [1]: 1.5 nM
- GI50 [2]: 2.8 nM
- Activity (PC-3 [3]): Active
- RatioGI50 (OVCAR-8): 500
- GI50 (LLC-PK1 [4]): 86.8 nM
- RatioGI50 (LLC-PK1 [5]): 58
- GI50 [7]: 1400 nM
